Results: ChEMBL document CHEMBL1148475, “Nonpeptide luteinizing hormone-releasing hormone antagonists derived from erythromycin A: design, synthesis, and biological activity of cladinose replacement analogues” (J Med Chem, 2004)

Key:
[1] = target: T1, Gonadotropin-releasing hormone receptor (Homo sapiens, UniProt P30968); assay: In vitro binding affinity was determined against human Luteinizing hormone-releasing hormone (LHRH) receptor cloned in CHO cells; type: cell-based
T1 sequence (P30968 whole entry): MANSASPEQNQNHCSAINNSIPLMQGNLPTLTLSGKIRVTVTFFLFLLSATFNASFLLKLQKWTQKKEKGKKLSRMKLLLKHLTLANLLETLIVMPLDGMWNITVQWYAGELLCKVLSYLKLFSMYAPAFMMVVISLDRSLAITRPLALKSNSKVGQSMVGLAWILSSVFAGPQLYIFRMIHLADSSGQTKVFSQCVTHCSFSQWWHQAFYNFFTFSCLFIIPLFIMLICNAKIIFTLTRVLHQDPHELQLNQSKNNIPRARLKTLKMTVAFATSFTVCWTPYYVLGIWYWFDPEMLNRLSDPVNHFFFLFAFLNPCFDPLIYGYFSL

[2] = target: T1, Gonadotropin-releasing hormone receptor; assay: In vitro binding affinity to human luteinizing hormone-releasing hormone (LHRH) receptor cloned in CHO cells; type: cell-based
[3] = target: T2, Gonadotropin-releasing hormone receptor (Rattus norvegicus, UniProt P30969); assay: In vitro binding affinity to rat luteinizing hormone-releasing hormone (LHRH) receptor cloned in CHO cells; type: cell-based
T2 sequence (P30969 whole entry): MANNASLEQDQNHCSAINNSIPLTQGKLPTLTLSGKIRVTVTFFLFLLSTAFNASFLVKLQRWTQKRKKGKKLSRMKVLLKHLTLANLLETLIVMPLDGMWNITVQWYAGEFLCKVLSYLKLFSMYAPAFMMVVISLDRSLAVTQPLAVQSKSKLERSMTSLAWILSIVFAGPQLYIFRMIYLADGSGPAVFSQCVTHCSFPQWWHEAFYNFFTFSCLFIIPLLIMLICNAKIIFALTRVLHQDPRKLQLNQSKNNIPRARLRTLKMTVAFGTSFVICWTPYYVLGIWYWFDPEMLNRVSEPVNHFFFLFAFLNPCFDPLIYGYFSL

[4] = target: Gonadotropin-releasing hormone receptor (Rattus norvegicus, UniProt P30969); assay: In vitro binding ability against Luteinizing hormone-releasing hormone release in rat pituitary cells; type: cell-based, Pituitary gland cell; details: read-out: pA2 (converted)
Procedure, shortened: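 Functional antagonism of LH release measured in cultured rat pituitary cells; potency expressed as pA2.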

| Compound | Ki [1] [nM] | Ki [2] [nM] | Ki [3] [nM] | Kb [4] [nM] | Log Ki ([2]; cho) |
| --- | --- | --- | --- | --- | --- |
| CC[C@H]1OC(=O)[C@H](C)[C@@H](OC(=O)N2CCOC2)[C@H](C)[C@@H](OC2O[C@H](C)C[C@H](N(C)C(C)C)[C@H]2O)[C@@](C)(OC)C[C@@H](C)C(=O)[C@H](C)[C@H]2N(CCc3ccc(Cl)cc3)C(=O)O[C@]12C (stereo partly drawn) | 200 |  |  |  |  |
| CC[C@H]1OC(=O)[C@H](C)[C@@H](OC(=O)N2C(=O)OC[C@@H]2C)[C@H](C)[C@@H](OC2O[C@H](C)C[C@H](N(C)C(C)C)[C@H]2O)[C@@](C)(OC)C[C@@H](C)C(=O)[C@H](C)[C@H]2N(CCc3ccc(Cl)cc3)C(=O)O[C@]12C (stereo partly drawn) |  | 18.6 | 2.88 |  |  |
| CC[C@H]1OC(=O)[C@H](C)[C@@H](OC(=O)N2C(=O)OCC2(C)C)[C@H](C)[C@@H](OC2O[C@H](C)C[C@H](N(C)C(C)C)[C@H]2O)[C@@](C)(OC)C[C@@H](C)C(=O)[C@H](C)[C@H]2N(CCc3ccc(Cl)cc3)C(=O)O[C@]12C (stereo partly drawn) |  | 79.4 | 8.91 |  |  |
| CC[C@H]1OC(=O)[C@H](C)[C@@H](OC(=O)N2CCOC2=O)[C@H](C)[C@@H](OC2O[C@H](C)C[C@H](N(C)C(C)C)[C@H]2O)[C@@](C)(OC)C[C@@H](C)C(=O)[C@H](C)[C@H]2N(CCc3ccc(Cl)cc3)C(=O)O[C@]12C (stereo partly drawn) |  | 115 | 2.14 |  |  |
| CC[C@H]1OC(=O)[C@H](C)[C@@H](OC(=O)N2C(=O)OC[C@@H]2C)[C@H](C)[C@@H](O[C@@H]2O[C@H](C)C[C@H](N(C)CC3CC3)[C@H]2O)[C@@](C)(OC)C[C@@H](C)C(=O)[C@H](C)[C@H]2N(CCc3ccc(Cl)c(Cl)c3)C(=O)O[C@]12C |  | 1.86 | 0.676 | 1.74 |  |
| CC[C@H]1OC(=O)[C@H](C)[C@@H](OC(=O)N2CC(C)OC2=O)[C@H](C)[C@@H](OC2O[C@H](C)C[C@H](N(C)C(C)C)[C@H]2O)[C@@](C)(OC)C[C@@H](C)C(=O)[C@H](C)[C@H]2N(CCc3ccc(Cl)cc3)C(=O)O[C@]12C (stereo partly drawn) |  | 36.3 | 7.94 |  |  |
| CC[C@H]1OC(=O)[C@H](C)[C@@H](OC(=O)N2CCN(C)C2=O)[C@H](C)[C@@H](OC2O[C@H](C)C[C@H](N(C)C(C)C)[C@H]2O)[C@@](C)(OC)C[C@@H](C)C(=O)[C@H](C)[C@H]2N(CCc3ccc(Cl)cc3)C(=O)O[C@]12C (stereo partly drawn) |  | 4680 | 1230 |  |  |
| CCC1CN(C(=O)O[C@H]2[C@H](C)[C@@H](OC3O[C@H](C)C[C@H](N(C)C(C)C)[C@H]3O)[C@@](C)(OC)C[C@@H](C)C(=O)[C@H](C)[C@H]3N(CCc4ccc(Cl)cc4)C(=O)O[C@]3(C)[C@@H](CC)OC(=O)[C@@H]2C)C(=O)O1 (stereo partly drawn) |  | 562 | 18.2 |  |  |
| CC[C@H]1OC(=O)[C@H](C)[C@@H](OC(=O)N2C(=O)OC[C@H]2C)[C@H](C)[C@@H](OC2O[C@H](C)C[C@H](N(C)C(C)C)[C@H]2O)[C@@](C)(OC)C[C@@H](C)C(=O)[C@H](C)[C@H]2N(CCc3ccc(Cl)cc3)C(=O)O[C@]12C (stereo partly drawn) |  | 49 | 5.25 |  |  |
| CC[C@H]1OC(=O)[C@H](C)[C@@H](OC(=O)N2C(=O)OC[C@@H]2C)[C@H](C)[C@@H](OC2O[C@H](C)C[C@H](N(C)C3CCCC3)[C@H]2O)[C@@](C)(OC)C[C@@H](C)C(=O)[C@H](C)[C@H]2N(CCc3ccc(Cl)cc3)C(=O)O[C@]12C (stereo partly drawn) |  | 38 | 1.17 |  |  |
| CC[C@H]1OC(=O)[C@H](C)[C@@H](OC(=O)N2C(=O)OC[C@@H]2C)[C@H](C)[C@@H](OC2O[C@H](C)C[C@H](N(C)C3CCCC3)[C@H]2O)[C@@](C)(OC)C[C@@H](C)C(=O)[C@H](C)[C@H]2N(CCc3ccc(Cl)c(Cl)c3)C(=O)O[C@]12C (stereo partly drawn) |  | 5.62 | 0.692 | 0.135 |  |
| CC[C@H]1OC(=O)[C@H](C)[C@@H](OC(=O)C2CCCC2)[C@H](C)[C@@H](OC2O[C@H](C)C[C@H](N(C)C(C)C)[C@H]2O)[C@@](C)(OC)C[C@@H](C)C(=O)[C@H](C)[C@H]2N(CCc3ccc(Cl)cc3)C(=O)O[C@]12C (stereo partly drawn) |  | 631 | 50.1 |  |  |
| CC[C@H]1OC(=O)[C@H](C)[C@@H](OC(=O)N2CCOC2C)[C@H](C)[C@@H](OC2O[C@H](C)C[C@H](N(C)C(C)C)[C@H]2O)[C@@](C)(OC)C[C@@H](C)C(=O)[C@H](C)[C@H]2N(CCc3ccc(Cl)cc3)C(=O)O[C@]12C (stereo partly drawn) |  | 794 | 120 |  |  |
| CC[C@H]1OC(=O)[C@H](C)[C@@H](OC(=O)N2C(=O)OC[C@H]2CC(C)C)[C@H](C)[C@@H](OC2O[C@H](C)C[C@H](N(C)C(C)C)[C@H]2O)[C@@](C)(OC)C[C@@H](C)C(=O)[C@H](C)[C@H]2N(CCc3ccc(Cl)cc3)C(=O)O[C@]12C (stereo partly drawn) |  | 275 | 692 |  |  |
| CC[C@H]1OC(=O)[C@H](C)[C@@H](OC(=O)N2C(=O)O[C@H](C)[C@@H]2C)[C@H](C)[C@@H](OC2O[C@H](C)C[C@H](N(C)C(C)C)[C@H]2O)[C@@](C)(OC)C[C@@H](C)C(=O)[C@H](C)[C@H]2N(CCc3ccc(Cl)cc3)C(=O)O[C@]12C (stereo partly drawn) |  |  | 2.88 |  | < -7 |
| CC[C@H]1OC(=O)[C@H](C)[C@@H](OC(=O)N2C(=O)OC[C@@H]2C)[C@H](C)[C@@H](OC2O[C@H](C)C[C@H](N(C)C(C)C)[C@H]2O)[C@@](C)(OC)C[C@@H](C)C(=O)[C@H](C)[C@H]2N(CCc3ccc(Cl)c(Cl)c3)C(=O)O[C@]12C (stereo partly drawn) |  | 15.1 | 0.234 | 1.78 |  |
| CC[C@H]1OC(=O)[C@H](C)[C@@H](OC(=O)N2C(=O)OC[C@@H]2C)[C@H](C)[C@@H](OC2O[C@H](C)C[C@H](N(C)CC3CC3)[C@H]2O)[C@@](C)(OC)C[C@@H](C)C(=O)[C@H](C)[C@H]2N(CCc3ccc(F)c(Cl)c3)C(=O)O[C@]12C (stereo partly drawn) |  | 0.331 | 0.107 | 0.479 |  |
| CC[C@H]1OC(=O)[C@H](C)[C@@H](OC(=O)N2CCNC2=O)[C@H](C)[C@@H](OC2O[C@H](C)C[C@H](N(C)C(C)C)[C@H]2O)[C@@](C)(OC)C[C@@H](C)C(=O)[C@H](C)[C@H]2N(CCc3ccc(Cl)cc3)C(=O)O[C@]12C (stereo partly drawn) |  | 2040 | 219 |  |  |
| CC[C@H]1OC(=O)[C@H](C)[C@@H](OC(=O)C2CCOC2)[C@H](C)[C@@H](OC2O[C@H](C)C[C@H](N(C)C(C)C)[C@H]2O)[C@@](C)(OC)C[C@@H](C)C(=O)[C@H](C)[C@H]2N(CCc3ccc(Cl)cc3)C(=O)O[C@]12C (stereo partly drawn) |  | 214 | 14.1 |  |  |
| CC[C@H]1OC(=O)[C@H](C)[C@@H](OC(=O)N2CCOCC2)[C@H](C)[C@@H](OC2O[C@H](C)C[C@H](N(C)C(C)C)[C@H]2O)[C@@](C)(OC)C[C@@H](C)C(=O)[C@H](C)[C@H]2N(CCc3ccc(Cl)cc3)C(=O)O[C@]12C (stereo partly drawn) |  | 5620 | 427 |  |  |
| CC[C@H]1OC(=O)[C@H](C)[C@@H](OC2C[C@@](C)(OC)[C@@H](O)[C@H](C)O2)[C@H](C)[C@@H](OC2O[C@H](C)C[C@H](N(C)C(C)C)[C@H]2O)[C@@](C)(OC)C[C@@H](C)C(=O)[C@H](C)[C@H]2N(CCc3ccc(Cl)cc3)C(=O)O[C@]12C (stereo partly drawn) |  | 22.4 | 4.47 |  |  |
| CC[C@H]1COC(=O)N1C(=O)O[C@H]1[C@H](C)[C@@H](OC2O[C@H](C)C[C@H](N(C)C(C)C)[C@H]2O)[C@@](C)(OC)C[C@@H](C)C(=O)[C@H](C)[C@H]2N(CCc3ccc(Cl)cc3)C(=O)O[C@]2(C)[C@@H](CC)OC(=O)[C@@H]1C (stereo partly drawn) |  | 66.1 | 6.31 |  |  |
| CC[C@H]1OC(=O)[C@H](C)[C@@H](OC(=O)CC(C)C)[C@H](C)[C@@H](OC2O[C@H](C)C[C@H](N(C)C(C)C)[C@H]2O)[C@@](C)(OC)C[C@@H](C)C(=O)[C@H](C)[C@H]2N(CCc3ccc(Cl)cc3)C(=O)O[C@]12C (stereo partly drawn) |  | 2040 | 141 |  |  |
| CC[C@H]1OC(=O)[C@H](C)[C@@H](O)[C@H](C)[C@@H](OC2O[C@H](C)C[C@H](N(C)C(C)C)[C@H]2O)[C@@](C)(OC)C[C@@H](C)C(=O)[C@H](C)[C@H]2N(CCc3ccc(Cl)cc3)C(=O)O[C@]12C (stereo partly drawn) |  | 10000 | 2510 |  |  |
| CC[C@H]1OC(=O)[C@H](C)[C@@H](OC(=O)N2CCCC2)[C@H](C)[C@@H](OC2O[C@H](C)C[C@H](N(C)C(C)C)[C@H]2O)[C@@](C)(OC)C[C@@H](C)C(=O)[C@H](C)[C@H]2N(CCc3ccc(Cl)cc3)C(=O)O[C@]12C (stereo partly drawn) |  | 1620 | 112 |  |  |
